Source: ChEMBL document CHEMBL3244382, “Structural requirements for antileukemic activity among the naturally occurring and semisynthetic maytansinoids” (J Med Chem, 1978)
≈ marks a conversion by molar mass, not a printed value. Calls of active or inactive are those of the source.

Experiments:
Mus musculus [1] = experiment: Toxicity in PS mouse allografted with mouse P388 cells assessed as change in body weight at 0.8 ug/kg relative to control; type: organism-based; conditions: in vivo, 0.0008 mg/kg
Procedure, shortened: (§1)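 PS (P388 leukemia) mice, six per dose group. Toxicity read as the difference in grams between the weights of treated and control animals.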

P388 [2] = experiment: Antitumor activity against mouse P388 cells allografted in PS mouse assessed as median survival time at 50 ug/kg relative to control; type: functional
Procedure, shortened: (§2)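 P388 leukemia (PS) in mice, six mice started per dose group. Read-out is T/C: median survival time of the treated group divided by that of the untreated control group, expressed as a percent. The NIH protocol counts a compound as active when T/C > 125%.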

Mus musculus [3] = experiment: Toxicity in PS mouse allografted with mouse P388 cells assessed as survival at 200 ug/kg after 4 days; type: organism-based; conditions: in vivo, 0.2 mg/kg, 96 h
Procedure, shortened: (§3)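 PS (P388) leukemic mice, six started per dose group. Toxicity scored as survivors on the toxicity day over the number of mice started. The toxicity day is normally 4 days after the first injection.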

Mus musculus [4] = experiment: Toxicity in PS mouse allografted with mouse P388 cells assessed as survival at 25 ug/kg after 4 days; type: organism-based; conditions: in vivo, 0.025 mg/kg, 96 h; procedure, shortened: as §3
P388 [5] = experiment: Antitumor activity against mouse P388 cells allografted in PS mouse assessed as median survival time at 1.5 ug/kg relative to control; type: functional; procedure, shortened: as §2
Mus musculus [6] = experiment: Toxicity in PS mouse allografted with mouse P388 cells assessed as change in body weight at 50 ug/kg relative to control; type: organism-based; conditions: in vivo, 0.05 mg/kg
Procedure, shortened: (§4)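 P388 (PS) leukemia in mice, 6 mice per dose group. Weight change is the difference in grams between treated and control animals. Survivors are recorded on toxicity day, normally 4 days after the first injection.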

P388 [7] = experiment: Antitumor activity against mouse P388 cells allografted in PS mouse assessed as median survival time at 25 ug/kg relative to control; type: functional; procedure, shortened: as §2
P388 [8] = experiment: Antitumor activity against mouse P388 cells allografted in PS mouse assessed as median survival time at 12.5 ug/kg relative to control; type: functional; procedure, shortened: as §2
P388 [9] = experiment: Antitumor activity against mouse P388 cells allografted in PS mouse assessed as median survival time at 200 ug/kg relative to control; type: functional; procedure, shortened: as §2
Mus musculus [10] = experiment: Toxicity in PS mouse allografted with mouse P388 cells assessed as change in body weight at 3.1 ug/kg relative to control; type: organism-based; conditions: in vivo, 0.0031 mg/kg; procedure, shortened: as §4
P388 [11] = experiment: Antitumor activity against mouse P388 cells allografted in PS mouse assessed as median survival time at 6.2 ug/kg relative to control; type: functional; procedure, shortened: as §2
Mus musculus [12] = experiment: Toxicity in PS mouse allografted with mouse P388 cells assessed as survival at 6.2 ug/kg after 4 days; type: organism-based; conditions: in vivo, 0.0062 mg/kg, 96 h; procedure, shortened: as §3
Mus musculus [13] = experiment: Toxicity in PS mouse allografted with mouse P388 cells assessed as survival at 0.8 ug/kg after 4 days; type: organism-based; conditions: in vivo, 0.0008 mg/kg, 96 h; procedure, shortened: as §3
Tubulin (Homo sapiens) = Tubulin (Homo sapiens) (UniProt P68371+Q9H4B7+P0DPH7+P68366+Q13509+Q71U36+P04350+Q3ZCM7+P07437+P68363+Q9BQE3+Q6PEY2+Q13885+Q9BVA1+Q9BUF5); experiment: Inhibition of brain tubulin polymerization (unknown origin) at 37 degC by spectrophotometry
Mus musculus [14] = experiment: Toxicity in PS mouse allografted with mouse P388 cells assessed as survival at 1.5 ug/kg after 4 days; type: organism-based; conditions: in vivo, 0.0015 mg/kg, 96 h; procedure, shortened: as §3
Mus musculus [15] = experiment: Toxicity in PS mouse allografted with mouse P388 cells assessed as survival at 12.5 ug/kg after 4 days; type: organism-based; conditions: in vivo, 0.0125 mg/kg, 96 h; procedure, shortened: as §3
KB = experiment: Cytotoxicity against human KB cells; type: functional; conditions: read-out: ED50 (the source's name)
Mus musculus [16] = experiment: Toxicity in PS mouse allografted with mouse P388 cells assessed as change in body weight at 25 ug/kg relative to control; type: organism-based; conditions: in vivo, 0.025 mg/kg; procedure, shortened: as §4
Mus musculus [17] = experiment: Toxicity in PS mouse allografted with mouse P388 cells assessed as change in body weight at 12.5 ug/kg relative to control; type: organism-based; conditions: in vivo, 0.0125 mg/kg; procedure, shortened: as §4
P388 [18] = experiment: Antitumor activity against mouse P388 cells allografted in PS mouse assessed as median survival time at 100 ug/kg relative to control; type: functional; procedure, shortened: as §2
Mus musculus [19] = experiment: Toxicity in PS mouse allografted with mouse P388 cells assessed as change in body weight at 6.2 ug/kg relative to control; type: organism-based; conditions: in vivo, 0.0062 mg/kg; procedure, shortened: as §4
P388 [20] = experiment: Antitumor activity against mouse P388 cells allografted in PS mouse assessed as median survival time at 3.1 ug/kg relative to control; type: functional; procedure, shortened: as §2
P388 [21] = experiment: Antitumor activity against mouse P388 cells allografted in PS mouse assessed as median survival time at 0.8 ug/kg relative to control; type: functional; procedure, shortened: as §2
Mus musculus [22] = experiment: Toxicity in PS mouse allografted with mouse P388 cells assessed as survival at 3.1 ug/kg after 4 days; type: organism-based; conditions: in vivo, 0.0031 mg/kg, 96 h; procedure, shortened: as §3
Mus musculus [23] = experiment: Toxicity in PS mouse allografted with mouse P388 cells assessed as change in body weight at 1.5 ug/kg relative to control; type: organism-based; conditions: in vivo, 0.0015 mg/kg; procedure, shortened: as §1
Mus musculus [24] = experiment: Toxicity in PS mouse allografted with mouse P388 cells assessed as survival at 1.6 ug/kg after 4 days; type: organism-based; conditions: in vivo, 0.0016 mg/kg, 96 h; procedure, shortened: as §3
Mus musculus [25] = experiment: Toxicity in PS mouse allografted with mouse P388 cells assessed as change in body weight at 200 ug/kg relative to control; type: organism-based; conditions: in vivo, 0.2 mg/kg; procedure, shortened: as §4
Paracentrotus lividus = experiment: Antimitotic activity against sea urchin eggs assessed as drug level causing inhibition of mitosis; type: functional; conditions: Egg
Mus musculus [26] = experiment: Toxicity in PS mouse allografted with mouse P388 cells assessed as survival at 100 ug/kg after 4 days; type: organism-based; conditions: in vivo, 0.1 mg/kg, 96 h; procedure, shortened: as §3
Mus musculus [27] = experiment: Toxicity in PS mouse allografted with mouse P388 cells assessed as change in body weight at 100 ug/kg relative to control; type: organism-based; conditions: in vivo, 0.1 mg/kg; procedure, shortened: as §4
Mus musculus [28] = experiment: Toxicity in PS mouse allografted with mouse P388 cells assessed as survival at 50 ug/kg after 4 days; type: organism-based; conditions: in vivo, 0.05 mg/kg, 96 h; procedure, shortened: as §3

## COc1cc2cc(c1Cl)N(C)C(=O)C[C@H](OC(C)=O)[C@]1(C)O[C@H]1[C@H](C)[C@@H]1C[C@@](O)(NC(=O)O1)[C@H](OC)/C=C/C=C(\C)C2
Mus musculus [1]
  Activity: 0 g
P388 [2]
  T/C: 183%
Mus musculus [3]
  Activity: Non-toxic
Mus musculus [4]
  Activity: Non-toxic
P388 [5]
  T/C: 150%
Mus musculus [6]
  Activity: -0.3 g
P388 [7]
  T/C: 173%
P388 [8]
  T/C: 158%
P388 [9]
  T/C: 100%
Mus musculus [10]
  Activity: -1 g
P388 [11]
  T/C: 150%
Mus musculus [12]
  Activity: Non-toxic
Mus musculus [13]
  Activity: Non-toxic
Tubulin (Homo sapiens)
  inhibition: Active
Mus musculus [14]
  Activity: Non-toxic
Mus musculus [15]
  Activity: Non-toxic
KB
  EC50: 0.0018 ng/mL (≈ 0.00296 nM)
Mus musculus [16]
  Activity: -1.2 g
Mus musculus [17]
  Activity: 0.3 g
P388 [18]
  T/C: 230%
Mus musculus [19]
  Activity: 0.5 g
P388 [20]
  T/C: 133%
P388 [21]
  T/C: 110%
Mus musculus [22]
  Activity: Non-toxic
Mus musculus [23]
  Activity: -1.1 g
Mus musculus [24]
  Activity: Non-toxic
Mus musculus [25]
  Activity: -3.7 g
Paracentrotus lividus
  Activity: 1 ×10⁻⁸ mol/L
Mus musculus [26]
  Activity: Non-toxic
Mus musculus [27]
  Activity: -0.6 g
Mus musculus [28]
  Activity: Non-toxic
